Assays:
Conditions in all cases: stereoisomer not certain
UniProt Q8VG27 = biological target: T1, UniProt Q8VG27
T1 sequence (whole entry): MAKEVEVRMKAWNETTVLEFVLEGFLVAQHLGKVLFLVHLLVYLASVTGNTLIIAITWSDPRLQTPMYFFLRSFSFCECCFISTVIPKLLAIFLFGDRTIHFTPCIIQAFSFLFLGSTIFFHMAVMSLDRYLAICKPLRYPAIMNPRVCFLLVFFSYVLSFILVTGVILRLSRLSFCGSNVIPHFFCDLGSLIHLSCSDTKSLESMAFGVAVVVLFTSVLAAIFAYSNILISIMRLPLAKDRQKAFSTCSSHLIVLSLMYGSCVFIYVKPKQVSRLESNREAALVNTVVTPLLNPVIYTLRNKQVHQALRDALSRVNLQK
Method in brief: (§1)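 Transient luciferase assays in mammalian cell lines were common, though methods varied by source. The values come from published papers and their supplementary material, with extra details from the original authors when needed. Responsive refers to a measured signal the original authors judged statistically different from baseline, and non-responsive (inactive) to the remainder.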

UniProt Q8VG53 = biological target: T2, UniProt Q8VG53
T2 sequence (whole entry): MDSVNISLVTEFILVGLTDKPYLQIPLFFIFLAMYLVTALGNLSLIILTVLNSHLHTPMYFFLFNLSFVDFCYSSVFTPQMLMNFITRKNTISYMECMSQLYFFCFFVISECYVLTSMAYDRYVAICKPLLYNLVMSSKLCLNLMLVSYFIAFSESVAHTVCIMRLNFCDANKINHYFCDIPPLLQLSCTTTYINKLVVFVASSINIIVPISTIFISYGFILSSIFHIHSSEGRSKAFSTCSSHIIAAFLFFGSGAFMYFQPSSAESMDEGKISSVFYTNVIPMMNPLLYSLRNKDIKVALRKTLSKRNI
Method in brief: as §1

UniProt Q8VG64 = biological target: T3, UniProt Q8VG64
T3 sequence (whole entry): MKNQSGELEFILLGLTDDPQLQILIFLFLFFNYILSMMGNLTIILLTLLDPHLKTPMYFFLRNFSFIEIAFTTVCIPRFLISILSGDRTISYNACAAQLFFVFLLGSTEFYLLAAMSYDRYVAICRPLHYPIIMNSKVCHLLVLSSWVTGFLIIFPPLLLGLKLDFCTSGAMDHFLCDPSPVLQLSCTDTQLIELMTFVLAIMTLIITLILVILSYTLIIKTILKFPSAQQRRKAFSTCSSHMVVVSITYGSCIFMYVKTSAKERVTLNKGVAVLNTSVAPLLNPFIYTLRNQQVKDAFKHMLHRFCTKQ
Method in brief: as §1

UniProt Q8VGB9 = biological target: T4, UniProt Q8VGB9
T4 sequence (whole entry): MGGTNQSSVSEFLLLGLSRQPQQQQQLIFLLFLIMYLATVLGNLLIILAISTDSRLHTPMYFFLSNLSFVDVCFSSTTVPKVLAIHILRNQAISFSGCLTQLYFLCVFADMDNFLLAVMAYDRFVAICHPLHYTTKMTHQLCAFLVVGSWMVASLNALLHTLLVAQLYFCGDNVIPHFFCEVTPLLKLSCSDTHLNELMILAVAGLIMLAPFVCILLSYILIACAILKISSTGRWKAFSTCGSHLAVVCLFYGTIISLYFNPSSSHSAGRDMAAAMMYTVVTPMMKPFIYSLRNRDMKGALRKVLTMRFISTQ
Method in brief: as §1

UniProt Q8VGC6 = biological target: T5, UniProt Q8VGC6
T5 sequence (whole entry): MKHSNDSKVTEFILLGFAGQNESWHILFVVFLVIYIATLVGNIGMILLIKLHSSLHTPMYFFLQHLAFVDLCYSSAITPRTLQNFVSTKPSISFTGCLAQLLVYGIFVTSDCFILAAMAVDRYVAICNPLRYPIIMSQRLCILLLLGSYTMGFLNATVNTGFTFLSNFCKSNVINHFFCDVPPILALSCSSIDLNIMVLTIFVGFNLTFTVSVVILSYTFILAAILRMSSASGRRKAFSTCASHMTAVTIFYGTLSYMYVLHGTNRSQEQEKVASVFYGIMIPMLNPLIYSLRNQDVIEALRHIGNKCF
Method in brief: as §1

UniProt Q8VGJ3 = biological target: T6, UniProt Q8VGJ3
T6 sequence (whole entry): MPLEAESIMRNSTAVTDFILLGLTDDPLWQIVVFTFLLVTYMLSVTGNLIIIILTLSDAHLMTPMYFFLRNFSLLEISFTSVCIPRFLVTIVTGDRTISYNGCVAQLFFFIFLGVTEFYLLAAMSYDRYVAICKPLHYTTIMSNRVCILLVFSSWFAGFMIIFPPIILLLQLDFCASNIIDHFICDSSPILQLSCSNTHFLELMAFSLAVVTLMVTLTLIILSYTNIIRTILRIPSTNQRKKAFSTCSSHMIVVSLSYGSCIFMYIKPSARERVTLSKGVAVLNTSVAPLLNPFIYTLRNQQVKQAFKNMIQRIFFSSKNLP
Method in brief: as §1

UniProt Q8VGL0 = biological target: T7, UniProt Q8VGL0
T7 sequence (whole entry): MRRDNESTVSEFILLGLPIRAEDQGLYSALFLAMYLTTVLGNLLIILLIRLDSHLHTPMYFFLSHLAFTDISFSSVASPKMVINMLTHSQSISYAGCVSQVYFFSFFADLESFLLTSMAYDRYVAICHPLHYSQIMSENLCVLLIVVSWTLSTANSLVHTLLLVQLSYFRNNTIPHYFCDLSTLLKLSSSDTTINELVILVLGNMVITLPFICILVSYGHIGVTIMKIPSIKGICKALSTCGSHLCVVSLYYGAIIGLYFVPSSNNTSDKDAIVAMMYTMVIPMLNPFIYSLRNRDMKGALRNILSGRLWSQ
Method in brief: as §1

Measured: odorant receptor agonist call

C=C(C)C1CCC(C)C(O)C1 (stereo not given)
active: UniProt Q8VGL0
inactive: UniProt Q8VG27 | UniProt Q8VG53 | UniProt Q8VG64 | UniProt Q8VGB9 | UniProt Q8VGC6 | UniProt Q8VGJ3

CCCO
inactive: UniProt Q8VG27 | UniProt Q8VG53 | UniProt Q8VG64 | UniProt Q8VGB9 | UniProt Q8VGC6 | UniProt Q8VGJ3 | UniProt Q8VGL0

Cc1occc1SSc1ccoc1C
inactive: UniProt Q8VG27 | UniProt Q8VG53 | UniProt Q8VG64 | UniProt Q8VGB9 | UniProt Q8VGC6 | UniProt Q8VGJ3 | UniProt Q8VGL0

CC=C(C)C=O
inactive: UniProt Q8VG27 | UniProt Q8VG53 | UniProt Q8VG64 | UniProt Q8VGB9 | UniProt Q8VGC6 | UniProt Q8VGJ3 | UniProt Q8VGL0

CCSSCC
inactive: UniProt Q8VG27 | UniProt Q8VG53 | UniProt Q8VG64 | UniProt Q8VGB9 | UniProt Q8VGC6 | UniProt Q8VGJ3 | UniProt Q8VGL0

Cc1ccc2c(c1)OCC(=O)CO2
inactive: UniProt Q8VG27 | UniProt Q8VG53 | UniProt Q8VG64 | UniProt Q8VGB9 | UniProt Q8VGC6 | UniProt Q8VGJ3 | UniProt Q8VGL0

C=CC(=O)CCCCC
inactive: UniProt Q8VG27 | UniProt Q8VG53 | UniProt Q8VG64 | UniProt Q8VGB9 | UniProt Q8VGC6 | UniProt Q8VGJ3 | UniProt Q8VGL0

CCc1ccccc1O
active: UniProt Q8VGL0
inactive: UniProt Q8VG27 | UniProt Q8VG53 | UniProt Q8VG64 | UniProt Q8VGB9 | UniProt Q8VGC6 | UniProt Q8VGJ3

OCC=Cc1ccccc1
inactive: UniProt Q8VG27 | UniProt Q8VG53 | UniProt Q8VG64 | UniProt Q8VGB9 | UniProt Q8VGC6 | UniProt Q8VGJ3 | UniProt Q8VGL0

CCCCCC=CCCC=O
inactive: UniProt Q8VG27 | UniProt Q8VG53 | UniProt Q8VG64 | UniProt Q8VGB9 | UniProt Q8VGC6 | UniProt Q8VGJ3 | UniProt Q8VGL0

C=CC(=C)CCC=C(C)CCC=C(C)C
inactive: UniProt Q8VG27 | UniProt Q8VG53 | UniProt Q8VG64 | UniProt Q8VGB9 | UniProt Q8VGC6 | UniProt Q8VGJ3 | UniProt Q8VGL0

O=C(O)CCCCCCCCC(=O)O
inactive: UniProt Q8VG27 | UniProt Q8VG53 | UniProt Q8VG64 | UniProt Q8VGB9 | UniProt Q8VGC6 | UniProt Q8VGJ3 | UniProt Q8VGL0

C1CCOC1
inactive: UniProt Q8VG27 | UniProt Q8VG53 | UniProt Q8VG64 | UniProt Q8VGB9 | UniProt Q8VGC6 | UniProt Q8VGJ3 | UniProt Q8VGL0

CC(C)CS
inactive: UniProt Q8VG27 | UniProt Q8VG53 | UniProt Q8VG64 | UniProt Q8VGB9 | UniProt Q8VGC6 | UniProt Q8VGJ3 | UniProt Q8VGL0

COc1ccccc1
inactive: UniProt Q8VG27 | UniProt Q8VG53 | UniProt Q8VG64 | UniProt Q8VGB9 | UniProt Q8VGC6 | UniProt Q8VGJ3 | UniProt Q8VGL0

C1CCOCC1
inactive: UniProt Q8VG27 | UniProt Q8VG53 | UniProt Q8VG64 | UniProt Q8VGB9 | UniProt Q8VGC6 | UniProt Q8VGJ3 | UniProt Q8VGL0

Cc1c(C)c(C)c(C=O)c(C)c1C
inactive: UniProt Q8VG27 | UniProt Q8VG53 | UniProt Q8VG64 | UniProt Q8VGB9 | UniProt Q8VGC6 | UniProt Q8VGJ3 | UniProt Q8VGL0

CCC(C)c1nccnc1OC (stereo not given)
inactive: UniProt Q8VG27 | UniProt Q8VG53 | UniProt Q8VG64 | UniProt Q8VGB9 | UniProt Q8VGC6 | UniProt Q8VGJ3 | UniProt Q8VGL0

CCCCCCCCC=CC=O
inactive: UniProt Q8VG27 | UniProt Q8VG53 | UniProt Q8VG64 | UniProt Q8VGB9 | UniProt Q8VGC6 | UniProt Q8VGJ3 | UniProt Q8VGL0

CCc1ccc(O)cc1
inactive: UniProt Q8VG27 | UniProt Q8VG53 | UniProt Q8VG64 | UniProt Q8VGB9 | UniProt Q8VGC6 | UniProt Q8VGJ3 | UniProt Q8VGL0

CCCCCOC(=O)CC
inactive: UniProt Q8VG27 | UniProt Q8VG53 | UniProt Q8VG64 | UniProt Q8VGB9 | UniProt Q8VGC6 | UniProt Q8VGJ3 | UniProt Q8VGL0

CCOC(=O)C(C)CC (stereo not given)
inactive: UniProt Q8VG27 | UniProt Q8VG53 | UniProt Q8VG64 | UniProt Q8VGB9 | UniProt Q8VGC6 | UniProt Q8VGJ3 | UniProt Q8VGL0

CCCCCCCCCCCO
inactive: UniProt Q8VG27 | UniProt Q8VG53 | UniProt Q8VG64 | UniProt Q8VGB9 | UniProt Q8VGC6 | UniProt Q8VGJ3 | UniProt Q8VGL0

C=CC(=C)CCC=C(C)C
inactive: UniProt Q8VG27 | UniProt Q8VG53 | UniProt Q8VG64 | UniProt Q8VGB9 | UniProt Q8VGC6 | UniProt Q8VGJ3 | UniProt Q8VGL0

CCSCC
inactive: UniProt Q8VG27 | UniProt Q8VG53 | UniProt Q8VG64 | UniProt Q8VGB9 | UniProt Q8VGC6 | UniProt Q8VGJ3 | UniProt Q8VGL0

C=C(CC)CCCC(C)(C)O
inactive: UniProt Q8VG27 | UniProt Q8VG53 | UniProt Q8VG64 | UniProt Q8VGB9 | UniProt Q8VGC6 | UniProt Q8VGJ3 | UniProt Q8VGL0

CNc1ccccc1C(=O)OC
inactive: UniProt Q8VG27 | UniProt Q8VG53 | UniProt Q8VG64 | UniProt Q8VGB9 | UniProt Q8VGC6 | UniProt Q8VGJ3 | UniProt Q8VGL0

CC(CC=O)CCCC(C)(C)O (stereo not given)
inactive: UniProt Q8VG27 | UniProt Q8VG53 | UniProt Q8VG64 | UniProt Q8VGB9 | UniProt Q8VGC6 | UniProt Q8VGJ3 | UniProt Q8VGL0

COc1nccnc1C
inactive: UniProt Q8VG27 | UniProt Q8VG53 | UniProt Q8VG64 | UniProt Q8VGB9 | UniProt Q8VGC6 | UniProt Q8VGJ3 | UniProt Q8VGL0

Cc1ccccc1OC(=O)C(C)C
inactive: UniProt Q8VG27 | UniProt Q8VG53 | UniProt Q8VG64 | UniProt Q8VGB9 | UniProt Q8VGC6 | UniProt Q8VGJ3 | UniProt Q8VGL0

CCCCCCCCCC=CC=O
inactive: UniProt Q8VG27 | UniProt Q8VG53 | UniProt Q8VG64 | UniProt Q8VGB9 | UniProt Q8VGC6 | UniProt Q8VGJ3 | UniProt Q8VGL0

CC(C)=CCCC(C)=CCOC(=O)C(C)C
inactive: UniProt Q8VG27 | UniProt Q8VG53 | UniProt Q8VG64 | UniProt Q8VGB9 | UniProt Q8VGC6 | UniProt Q8VGJ3 | UniProt Q8VGL0

OCCc1ccccc1
inactive: UniProt Q8VG27 | UniProt Q8VG53 | UniProt Q8VG64 | UniProt Q8VGB9 | UniProt Q8VGC6 | UniProt Q8VGJ3 | UniProt Q8VGL0

C=C(C)C1CC=C(C)CC1 (stereo not given)
inactive: UniProt Q8VG27 | UniProt Q8VG53 | UniProt Q8VG64 | UniProt Q8VGB9 | UniProt Q8VGC6 | UniProt Q8VGJ3 | UniProt Q8VGL0

CC=Cc1ccc(OC)cc1
inactive: UniProt Q8VG27 | UniProt Q8VG53 | UniProt Q8VG64 | UniProt Q8VGB9 | UniProt Q8VGC6 | UniProt Q8VGJ3 | UniProt Q8VGL0
